Measurements: ChEMBL document CHEMBL1154735, “A strategy to minimize reactive metabolite formation: discovery of (S)-4-(1-cyclopropyl-2-methoxyethyl)-6-[6-(difluoromethoxy)-2,5-dimethylpyridin-3-ylamino]-5-oxo-4,5-dihydropyrazine-2-carbonitrile as a potent, orally bioavailable corticotropin-releasing factor-1 receptor antagonist” (J Med Chem, 2009)
≈ marks a conversion by molar mass, not a printed value.

Assays:
[1] = Volume of distribution at steady state in Sprague-Dawley rat at 2 mg/kg, iv after 0.17 to 24 hrs by LC/MS/MS analysis; format: ADME, organism-based; set-up: dose 2 mg/kg, route intravenous; conditions: in vivo, read-out: Vdss
Summary of the method: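 Sprague–Dawley rats (n = 3) dosed 2 mg/kg iv in PEG:ethanol 90:10 (v/v) at 1 mL/kg. Plasma stored at –20 °C and quantified by LC/MS/MS after acetonitrile precipitation with internal standard.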

[2] = Cmax in Sprague-Dawley rat at 10 mg/kg, po dosed as aqueous suspension of 1% polysorbate 80 in 0.5% methylcellulose after 2 to 4 hrs by LC/MS/MS analysis; format: ADME, organism-based; set-up: dose 10 mg/kg, route oral; conditions: in vivo
[3] = Oral bioavailability in Sprague-Dawley rat at 10 mg/kg dosed as aqueous suspension of 1% polysorbate 80 in 0.5% methylcellulose after 0.25 to 24 hrs by LC/MS/MS analysis; format: ADME, organism-based; conditions: in vivo
[4] = AUC in Sprague-Dawley rat at 10 mg/kg, po dosed as aqueous suspension of Labrafil M 1944CS/DMAC/polysorbate 80, 85:10:5 (v/v) after 0.25 to 24 hrs by LC/MS/MS analysis; format: ADME, organism-based; set-up: time 0.25-24 hr, dose 10 mg/kg, route oral; conditions: plasma
[5] = Cmax in Sprague-Dawley rat at 10 mg/kg, po dosed as aqueous suspension of Labrafil M 1944CS/DMAC/polysorbate 80, 85:10:5 (v/v) after 2 to 4 hrs by LC/MS/MS analysis; format: ADME, organism-based; set-up: dose 10 mg/kg, route oral; conditions: in vivo
[6] = Solubility in simulated gastric fluid; format: physicochemical
Summary of the method: (§1)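 Solubility measured in simulated gastric fluid and in simulated intestinal fluid (fed state).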

[7] = Solubility in simulated intestinal fluid; format: physicochemical; summary of the method: as §1
[8] = Metabolic stability in NADPH-fortified human liver microsomes assessed as parent compound remaining at 10 uM after 30 mins by HPLC/UV/MS analysis; format: ADME, Microsome; conditions: read-out: Stability
Summary of the method: (§2)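 Pooled rat or human liver microsomes 1 mg/mL, 10 μM substrate, 100 mM potassium phosphate pH 7.4, 37 °C, started with NADPH-regenerating system (1.3 mM NADP+, 3.3 mM glucose-6-phosphate, 3.3 mM MgCl2, 0.5 U/mL G6PDH); GSH 5 mM in trapping runs. Sampled 0 and 30 min, acetonitrile quench; abundance as UV peak area (330–340 nm) fraction of all drug-related components by HPLC/UV/MS.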

[9] = Metabolic stability in NADPH-fortified rat liver microsomes assessed as parent compound remaining at 10 uM after 30 mins by HPLC/UV/MS analysis; format: ADME, Microsome; conditions: read-out: Stability; summary of the method: as §2
Liver microsomes [10] = assay: Metabolic stability in NADPH-fortified rat liver microsomes assessed as pyrazinone oxidation metabolite formation at 10 uM after 30 mins by HPLC/UV/MS analysis; format: ADME, Microsome; conditions: 0.5 h; summary of the method: as §2
Liver microsomes [11] = assay: Metabolic stability in NADPH-fortified rat liver microsomes assessed as GSH adduct formation at 10 uM after 30 mins by HPLC/UV/MS analysis; format: ADME, Microsome; conditions: 0.5 h; summary of the method: as §2
[12] = Fraction unbound in human serum after 3 to 7 hrs by equilibrium dialysis; format: ADME, cell-free
Summary of the method: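 Human serum spiked with compound, equilibrium-dialysed against isotonic phosphate buffer for 3 or 7 h (depending on system) at 37 °C; both sides measured by LC/MS/MS, unbound fraction as buffer/serum concentration ratio.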

[13] = Displacement of [125I]sauvagine from CRF2 receptor in porcine choroid plexus homogenate by binding titration assay; format: tissue-based, Sus scrofa
Summary of the method: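 Porcine choroid plexus homogenate; inhibition of [125I]-sauvagine binding measured in a titration format.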

Rattus norvegicus [14] = assay: Total plasma concentration in Sprague-Dawley rat at 1 mg/kg, po after 1 to 3 hrs by LC/MS/MS analysis; format: ADME, organism-based; set-up: dose 1 mg/kg, route oral; conditions: in vivo
Rattus norvegicus [15] = assay: Total plasma concentration in Sprague-Dawley rat at 1.8 mg/kg, po after 1 to 3 hrs by LC/MS/MS analysis; format: ADME, organism-based; set-up: dose 1.8 mg/kg, route oral; conditions: in vivo
Rattus norvegicus [16] = assay: Plasma free concentration in Sprague-Dawley rat at 1.8 mg/kg, po after 1 to 3 hrs by LC/MS/MS analysis; format: ADME, organism-based; set-up: dose 1.8 mg/kg, route oral; conditions: in vivo
Rattus norvegicus [17] = assay: Plasma free concentration in Sprague-Dawley rat at 3 mg/kg, po after 1 to 3 hrs by LC/MS/MS analysis; format: ADME, organism-based; set-up: dose 3 mg/kg, route oral; conditions: in vivo
Rattus norvegicus [18] = assay: Ex vivo receptor occupancy of CRF1 receptor in Sprague-Dawley rat brain parietal assessed as inhibition of [125I]sauvagine binding at 1 mg/kg, po after 90 mins by autoradiography; format: functional; conditions: 1.5 h
Rattus norvegicus [19] = assay: Ex vivo receptor occupancy of CRF1 receptor in Sprague-Dawley rat brain parietal assessed as inhibition of [125I]sauvagine binding at 3 mg/kg, po after 90 mins by autoradiography; format: functional; conditions: 1.5 h
Rattus norvegicus [20] = assay: Anxiolytic activity in Sprague-Dawley rat assessed as decrease in exit latency at 0.56 mg/kg, po after 60 mins by defensive withdrawal test relative to control; format: functional; set-up: scale not given: the % may be the effect or the level left
Summary of the method: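 Rats placed in a darkened chamber within an open illuminated field; time to emerge measured 60 min after oral dosing (0.56–3 mg/kg), n = 8; percent decrease in exit latency versus vehicle-treated animals, p < 0.05 significance.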

[21] = Volume of distribution at steady state in Beagle dog at 2 mg/kg, iv after 0.17 to 24 hrs by LC/MS/MS analysis; format: ADME, organism-based, Canis lupus familiaris; set-up: dose 2 mg/kg, route intravenous; conditions: in vivo, read-out: Vdss
Summary of the method: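 Male beagle dogs (n = 4) given 2 mg/kg iv in propylene glycol:ethanol 90:10 (v/v), 1 mL/kg infused over 5 min at 0.2 mL/kg/min. Plasma stored at –20 °C and analysed by LC/MS/MS after acetonitrile precipitation.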

[22] = Half life in Beagle dog at 2 mg/kg, iv by LC/MS/MS analysis; format: ADME, organism-based, Canis lupus familiaris; set-up: dose 2 mg/kg, route intravenous; conditions: in vivo
Summary of the method: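 Male beagle dogs (n = 4), 2 mg/kg iv in propylene glycol:ethanol 90:10 (v/v), 1 mL/kg infused over 5 min at 0.2 mL/kg/min; femoral vein blood at 0.17–24 h; plasma frozen at –20 °C, analysed by LC/MS/MS.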

[23] = Cmax in Beagle dog at 2 mg/kg, po dosed as aqueous suspension of 1% polysorbate 80 in 0.5% methylcellulose after 2 to 4 hrs by LC/MS/MS analysis; format: ADME, organism-based, Canis lupus familiaris; set-up: dose 2 mg/kg, route oral; conditions: in vivo
[24] = Oral bioavailability in Beagle dog at 2 mg/kg dosed as aqueous suspension of 1% polysorbate 80 in 0.5% methylcellulose after 0.25 to 24 hrs by LC/MS/MS analysis; format: ADME, organism-based, Canis lupus familiaris; conditions: in vivo
[25] = AUC in Beagle dog at 3 mg/kg, po dosed as aqueous suspension of Labrafil M 1944CS/DMAC/polysorbate 80, 85:10:5 (v/v) after 0.25 to 24 hrs by LC/MS/MS analysis; format: ADME, organism-based, Canis lupus familiaris; set-up: time upper 24 hr, time lower 0.25 hr, dose 3 mg/kg, route oral; conditions: plasma
Summary of the method: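 Oral solution dosing at 3 mg/kg in Labrafil M 1944CS/DMAC/polysorbate 80, 85:10:5 (v/v), at 1 mL/kg, in fasted male beagle dogs (n = 2). Samples were acetonitrile-precipitated with internal standard and measured by LC/MS/MS using selected reaction monitoring in positive ion mode.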

Rattus norvegicus [26] = assay: Ex vivo receptor occupancy of CRF1 receptor in po dosed Sprague-Dawley rat brain parietal assessed as inhibition of [125I]sauvagine binding after 90 mins by autoradiography; format: functional, organism-based
Rattus norvegicus [27] = assay: Toxicity in Sprague-Dawley rat at 20 mg/kg after 2 weeks; format: organism-based; set-up: dose 20 mg/kg; conditions: in vivo, 336 h
Rattus norvegicus [28] = assay: Toxicity in Sprague-Dawley rat at 60 mg/kg after 2 weeks; format: organism-based; set-up: dose 60 mg/kg; conditions: in vivo, 336 h
Rattus norvegicus [29] = assay: Toxicity in Sprague-Dawley rat at 175 mg/kg after 2 weeks; format: organism-based; set-up: dose 175 mg/kg; conditions: in vivo, 336 h
Rattus norvegicus [30] = assay: Neurotoxicity in Sprague-Dawley rat assessed as alteration of motor coordination up to 60 mg/kg by rotarod test; format: toxicity, organism-based; set-up: dose 60 mg/kg; conditions: in vivo

- Vd [1]: 11 L/kg
- Cmax [2]: 860 nM
- bioavailability [3]: 31%
- AUC [4]: 8.8 µM·h
- Cmax [5]: 1600 nM
- solubility [6]: 15 µg/mL (≈ 37 µM)
- solubility [7]: 7.4 µg/mL (≈ 18.3 µM)
- remaining at 0.5 h, 10 µM [8]: 56%
- remaining at 0.5 h, 10 µM [9]: 82%
- Activity (Liver microsomes [10]): < 1%
- Activity (Liver microsomes [11]): 3%
- fraction unbound [12]: 0.035
- IC50 [13]: > 10 µM
- concentration (Rattus norvegicus [14]): 45 nM
- concentration (Rattus norvegicus [15]): 83 nM
- Cp(f) (Rattus norvegicus [16]): 2.9 nM
- Cp(f) (Rattus norvegicus [17]): 5 nM
- Vd [21]: 13 L/kg
- half-life [22]: 30 h
- Cmax [23]: 880 nM
- bioavailability [24]: 53%
- AUC [25]: 17 µM·h
- Activity (Rattus norvegicus [26]): Dose-dependent effect
Structure (SMILES): COC[C@H](C1CC1)n1cc(C#N)nc(Nc2cc(C)c(OC(F)F)nc2C)c1=O
- inhibition in vivo at 1 mg/kg (Rattus norvegicus [18]): 43%
- inhibition in vivo at 3 mg/kg (Rattus norvegicus [19]): 80%
- Activity (Rattus norvegicus [20]): 7%
- Activity (Rattus norvegicus [27]): Non-toxic
- Activity (Rattus norvegicus [28]): Non-toxic
- Activity (Rattus norvegicus [29]): Non-toxic
- Activity (Rattus norvegicus [30]): Non-toxic
